This is a sample that favours compounds with a hit; in the whole collection about 3.7% have one here.
AHR activator – AHR activators, primary screen, cell-based, luminescence, luciferase reporter, human. Aryl hydrocarbon receptor (Homo sapiens), P35869. 320,000 tested, 2.5% active. AHR-responsive luciferase reporter cells. activation, % at 5 µM; in the data active = activation above about 47%;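 note: 0% = vehicle wells and 100% = reference agonist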
GAA850 FXN act – FXN promoter activators, primary screen, cell-based, luciferase luminescence, HEK293 lucGAA850 | 360,000 tested, 0.56% active | AID 540364, 2011 | activation, % at 6 µM | HEK293 lucGAA850 FXN promoter luciferase reporter, 24 h; percent of 10 µM SAHA response;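 active = activation above the average of all compounds screened plus 3 SD, cutoff fixed separately per campaign, cut at about 7.5% in these data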;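 note: 0% = DMSO wells and 100% = 10 µM SAHA wells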
GASC-1 inh – inhibitors of GASC-1 histone demethylase, primary screen, biochemical, fluorescence, DELFIA europium. GST-JMJD2C(1-420) H3K9me3 demethylation. 330,000 tested, 0.069% active. inhibition, % at 2.35 µM. Lysine-specific demethylase 4C (Homo sapiens), Q9H3R0;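 active = more than half of a compound's replicate wells show inhibition beyond 50%, single wells judged on their own value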;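 note: signal counts dimethyl H3K9 product captured on neutravidin plate; 0% = median of DMSO wells and 100% = 0.3 times that DMSO median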
Target sequence (Q9H3R0 1-420 limits assumed): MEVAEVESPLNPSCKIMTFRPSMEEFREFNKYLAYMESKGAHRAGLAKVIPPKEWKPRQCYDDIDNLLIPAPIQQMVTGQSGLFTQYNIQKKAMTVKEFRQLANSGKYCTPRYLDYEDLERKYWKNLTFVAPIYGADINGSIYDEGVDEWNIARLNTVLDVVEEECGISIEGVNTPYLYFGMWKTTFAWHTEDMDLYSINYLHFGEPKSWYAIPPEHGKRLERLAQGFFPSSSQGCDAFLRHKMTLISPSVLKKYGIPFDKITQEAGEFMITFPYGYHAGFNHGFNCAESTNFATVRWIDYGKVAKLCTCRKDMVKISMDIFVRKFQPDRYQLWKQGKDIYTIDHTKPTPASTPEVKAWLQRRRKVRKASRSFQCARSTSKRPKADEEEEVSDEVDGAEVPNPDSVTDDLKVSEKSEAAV
SR-BI DiI-HDL act – activators of SR-BI mediated DiI-HDL uptake, primary screen, ldlA[mSR-BI] CHO cells, DiI fluorescence; 3 h; 100 = double the neutral-control signal; activation, % at 12.5 µM; 320,000 tested, 0.096% active; AID 504775, 2011;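 active = mean replicate activation of at least 60% and every replicate at or above 60%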;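 note: 0% = median plate neutral-control signal and 100% = twice that signal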
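Material: SR-BI-overexpressing, LDLR-lacking CHO cells; schedule: compound exposure 3 h, 37 °C; reagent: DiI-labelled HDL at 10 µg/mL final; technique: bottom-read fluorescence, 550/595 nm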
SR-BI DiI inh – inhibitors of SR-BI mediated HDL lipid uptake, primary screen, ldlA[mSR-BI] cells, fluorescence, single point. AID 488896, 2010. ldlA[mSR-BI] CHO cells, DiI-HDL uptake fluorescence, 3 h. Scavenger receptor class B member 1 (Mus musculus), Q61009. inhibition, % at 12.5 µM. 320,000 tested, 0.96% active;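 active = mean replicate inhibition of at least 70% and a set share of replicates each scoring 70 or more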;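 note: 0% = median of neutral control wells and 100% = median of positive control wells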
Active calls of the source: *; i = inactive; / = no result shown.

SMILES | AHR activator | GAA850 FXN act | GASC-1 inh | SR-BI DiI-HDL act | SR-BI DiI inh
CCCCCCN1C[C@H](n2cc(-c3ccc(F)cc3)nn2)[C@@H](O)C[C@@H]1c1ccc(C)cc1 | / | 0 | / | / | /
O=C(CCC1CCCC1)NCCS(=O)(=O)N1CCN(c2ccccc2)CC1 | -1 | 0 | 9 | -15 | 15
COc1ccc(Cl)cc1NC(=O)c1ccccc1C | 9 | 2 | 7 | -86 | 86*
O=C(Nc1ccc(F)cc1)Nc1ccc2c(c1)OCO2 | 67* | 2 | -2 | 5 | -5
C=CCn1c(SCC(=O)Nc2cccnc2Cl)nnc1-c1ccccc1F | 3 | 2 | -3 | 17 | -17
CC(C)(C)c1ccc(CC(=O)N2CCC2(C)C(=O)Nc2cccc3c2CCCC3)cc1 (stereo not drawn) | / | 3 | / | / | /
O=C(Nc1nccs1)c1ncc(Cl)c(Cl)c1Cl | 47* | 0 | 0 | / | /
COc1ccc(-c2sc3ccc(N4CCOCC4)cc3c2C#Cc2ccsc2)cc1 | 23 | 4 | 9 | -90 | 90*
Cc1ccc(N=c2oc3cc(O)ccc3cc2C(N)=O)cc1 | -4 | -7 | 13 | / | 41
COc1ccc(S(=O)(=O)N(C)C)cc1NC(=O)Cc1cccs1 | 1 | 0 | -5 | -29 | 29
COc1ccc(-c2[nH]ncc2/C=N\NC(=O)c2ccc(Br)o2)cc1OC | 60* | 4 | 1 | -11 | 11
O=C(/C=C/c1ccc2c(c1)OCO2)N1CCOCC1 | 55* | 2 | 30 | 3 | -3
O=C(NNC(=O)c1cccs1)c1ccc(Cl)c(S(=O)(=O)N2CCCC2)c1 | 4 | -1 | 2 | -11 | 11
COc1ccc(S(=O)(=O)N2CCCC2)cc1OC | -3 | 1 | 0 | 7 | -7
Nc1nnc(SC2CC(=O)N(c3ccccc3)C2=O)s1 (stereo not drawn) | 0 | 1 | 57* | 10 | -10
COc1ccc(C(=O)N/N=C(/C)c2cccc(NC(=O)c3ccncc3)c2)cc1OC | / | 2 | -1 | -15 | 15
Clc1cccc(-c2cc3nc4c(c(N5CCOCC5)n3n2)CCCC4)c1 | 3 | 5 | 0 | -77 | 77*
COc1ccc(NS(=O)(=O)c2cccc(C(=O)N/N=C/c3ccccc3OC)c2)cc1 | / | 1 | / | -82 | 82*
CC1(C)C2CCC13CS(=O)(=O)N[C@@H]3C2 (stereo partly drawn) | -2 | -1 | 3 | 118* | -118
CCOC(=O)C1CNc2cc(S(=O)(=O)CC)ccc2O1 (stereo not drawn) | 2 | -3 | -6 | -12 | 12
COc1cccc(-c2nn(C)c3sc(C(=O)NCCCN(C)Cc4ccccc4)cc23)c1 | 13 | -1 | -2 | -49 | 49
O=C(NC(=S)NCc1ccccc1)c1cccc(Cl)c1 | 0 | 3 | 4 | -1 | 1
NNc1nc(-c2ccccc2)nc2sc3c(c12)CCCC3 | 75* | 0 | -5 | -30 | 30
Cn1c2ccccc2c2cc([N+](=O)[O-])ccc21 | -5 | 2 | -3 | -13 | 13
CCCCCC(=O)Nc1cccc(C2=NOC3(C2)C[C@H](C(N)=O)N(C(=O)c2ccccc2C(=O)c2ccccc2)C3)c1 (stereo partly drawn) | 1 | 3 | 9 | -57 | 57
SMILES | AHR activator | GAA850 FXN act | GASC-1 inh | SR-BI DiI-HDL act | SR-BI DiI inh
O=[N+]([O-])c1ccccc1N/N=C/c1c[nH]c2ccccc12 | 73* | 5 | -1 | -110 | 110*
COC(=O)Nc1nnc(/C=C/c2ccc(OC)cc2)s1 | 55* | 5 | 2 | 1 | -1
COc1ccc(N(CC(=O)N/N=C/c2cccs2)S(=O)(=O)c2ccccc2)cc1 | 64* | 1 | 10 | -7 | 7
CCN=c1scc(-c2ccccc2)n1/N=C/c1ccccn1 | -12 | -7 | 0 | -18 | 18
O=C(NNC(=O)c1ccccc1Cl)c1cccs1 | 1 | 0 | -5 | 1 | -1
Cc1cccc(-c2c3c(=O)n(C)c(=O)n(C)c3c3cccnn23)c1 | 60* | 1 | 17 | 5 | -5
CCOc1cccc(C(=O)Nc2ccc(NC(=O)c3cc4ccccc4o3)c(OC)c2)c1 | 8 | 1 | -11 | -72 | 72*
COc1cc(OC)cc(-c2cc3ccc(OC)cc3cn2)c1 | 6 | -1 | 12 | -90 | 90*
COc1ccc(-c2sc(Nc3ccccc3)n[n+]2-c2ccccc2)cc1Br | 64* | 2 | / | -12 | 12
O=C(Nc1ccccc1Oc1ccccc1)c1cc([N+](=O)[O-])ccc1Cl | 108* | -15 | -10 | -23 | 23
COc1ccc(-c2cn3cc(C)ccc3n2)cc1Br | 4 | 6 | -2 | -56 | 56
CCc1ccccc1NC(=S)NCC1CCN(c2ccc(OC)cc2)C1 (stereo not drawn) | 4 | -2 | -6 | / | /
COc1cc(/C=C/C(=O)Nc2cc(C(F)(F)F)ccc2Cl)cc(OC)c1OC | 4 | -2 | 6 | -78 | 78*
O=C(CCc1ccccc1)NCCc1ccc(F)cc1 | 0 | 2 | 23 | 19 | -19
N/C(=N\OC(=O)c1ccc2c(c1)OCO2)c1cccnc1 | 67* | 4 | -6 | 6 | -6
CCc1ccc2[nH]c(=O)c(CN(Cc3ccc4c(c3)OCO4)Cc3nnnn3C3CCCC3)cc2c1 | 62* | -2 | 1 | / | /
CC(C)n1cc(/C=N/NC(=O)COc2cccc3cccnc23)c2ccccc21 | 45 | 3 | 0 | -56 | 56
CC1CN(Cc2c(O)ccc3c2oc(=O)c2ccccc23)CC(C)O1 (stereo not drawn) | 3 | 3 | 54* | / | /
Cn1c2ccccc2c(=O)c2cc(C#Cc3cccc(N)c3)ccc21 | 0 | 0 | -1 | -14 | 14
CCC(C)c1ccc(S(=O)(=O)N2CCN(S(=O)(=O)c3ccc(NC(C)=O)cc3)CC2)cc1 (stereo not drawn) | -1 | 2 | -5 | / | /
COc1cccc(/C=C/C2=CC(C)(C)NC(=S)N2)c1 | 6 | -3 | -5 | -78 | 78*
COc1cccc(N(CC(=O)Nc2ccc3c(c2)OCO3)S(=O)(=O)c2ccccc2)c1 | 76* | -4 | -10 | -6 | 6
COc1ccc(N2CC(O)=C(c3nc(-c4ccccc4)cs3)C2=N)cc1 | 11 | 0 | -1 | / | /
O=C(NCCC(=O)N1CCCC(C(F)(F)F)C1)c1ccccc1Cl (stereo not drawn) | 0 | 1 | 9 | 15 | -15
Cc1nc(NC(=S)NC(=O)c2cccs2)ccc1Br | 71* | 5 | 0 | 8 | -8
O=C(Nc1nccs1)c1ccc(-c2ccccc2[N+](=O)[O-])o1 | 68* | 3 | -10 | -12 | 12
CC1(c2ccc([N+](=O)[O-])c(CS(=O)(=O)c3ccccc3)c2)OCCO1 | -2 | 2 | 14 | -8 | 8
COc1ccc(N(CC(=O)Nc2ccc3c(c2)OCO3)S(=O)(=O)c2ccccc2)cc1 | 42 | 2 | -1 | 11 | -11

Screening results from PubChem BioAssay.
